Reference: PubChem BioAssay
Values without a mark were called inactive. Calls of active or inactive are those of the source.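 The calls were made as follows, unless noted: active = fluorescence slope after compound addition differing from the mean of all tested samples at 99.7% confidence, mostly higher but some lower; inactive = the rest.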

Biological target: Voltage-gated potassium channel subunit beta-2 (Rattus norvegicus) (UniProt P62483)
Test: KvBeta positive modulators, primary screen, biochemical, NADPH fluorescence (AID 623;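 active = NADPH fluorescence slope more negative than the mean of all samples by about 3 SD, 99.7% confidence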;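 also: fluorescence intensity change per second fitted from 20 to 320 s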)
Details: Recombinant KvBeta, NADPH fluorescence decrease slope, 10 min; at 10 µM; hits give low values

Voltage-gated potassium channel subunit beta-2 (Rattus norvegicus), sequence (P62483 whole entry, looked up): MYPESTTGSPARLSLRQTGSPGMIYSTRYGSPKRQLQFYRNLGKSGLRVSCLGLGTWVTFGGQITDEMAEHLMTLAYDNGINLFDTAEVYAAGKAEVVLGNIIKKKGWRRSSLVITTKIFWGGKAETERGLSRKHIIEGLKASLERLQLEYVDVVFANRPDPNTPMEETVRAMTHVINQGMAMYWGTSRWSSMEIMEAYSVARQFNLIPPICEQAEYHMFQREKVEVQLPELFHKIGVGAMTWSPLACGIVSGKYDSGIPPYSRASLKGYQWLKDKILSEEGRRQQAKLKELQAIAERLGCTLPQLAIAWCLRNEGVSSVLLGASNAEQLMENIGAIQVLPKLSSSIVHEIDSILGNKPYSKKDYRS

Compound	NADPH fluorescence slope
COC(=O)C(NC(C)=O)(Nc1ccccn1)C(F)(F)F (stereo not drawn)	-0.000125
CCOC(=O)c1ccc2nc(NC(NC(C)=O)(C(=O)OC)C(F)(F)F)sc2c1 (stereo not drawn)	-9.4e-05
Cc1nc2sc(C#N)c(N)c2c2c1CCCC2	-1e-05
COCc1cc(=O)[nH]c(Nc2nc3ccccc3o2)n1	-5.1e-05
Cc1c(O)c(CN2CCCCC2)cc2c3c(c(=O)oc12)CCC3	-1.2e-06
O=C(C1CC1(c1ccccc1)c1ccccc1)N1CCOCC1 (stereo not drawn)	-6.1e-05
Cn1c(=O)[nH]c(=O)c2c1nc(N(CCO)Cc1ccccc1)n2Cc1ccccc1Cl	-6.1e-05
CC1(C)CNC(=O)c2sc(N3CCOCC3)nc2C1	-4.4e-05
CCOC(=O)CNC(=O)Nc1ccccc1C(=O)OC	-0.000189 (active)
CC(=O)C1=C(O)C(=O)N(c2ccc(C(=O)O)cc2)C1c1ccccc1 (stereo not drawn)	-5.9e-06
Cn1c(=O)n(Cc2ccccc2)c(=O)c2c1nc(NCC1CCCO1)n2Cc1ccccc1 (stereo not drawn)	-0.000124
c1ccc(CN2CCN(c3ncnc4c3[nH]c3ccccc34)CC2)cc1	-2.8e-05
Cc1nnc2n(-c3ccccc3)c(=O)c3c4c(sc3n12)CCCC4	-0.000128
COc1ccc2c(c1)n([O-])c1c([n+]2=O)CCC1	-3.5e-05
Cc1cc2c(c(=O)o1)C(Cc1ccccc1)C(C#N)=C(N)O2 (stereo not drawn)	-4.7e-05
c1ccc2c(c1)[nH]c1c(N3CCC4(CC3)OCCO4)ncnc12	-3.4e-05
CCOC(=O)c1ccc(N=Cc2nc(-c3ccccc3)oc2OC(C)=O)cc1	-5.5e-05
CCN1CCc2c(C#N)c(N3CCCCC3)nc(NCc3ccccc3)c2C1	-3.9e-05
Cc1cc(C)n(C(=O)CNC(=O)C2COc3ccccc3O2)n1 (stereo not drawn)	-4.6e-05
CCCCOc1ccccc1C(=O)NCCCC(=O)O	-0.000111

Compound	NADPH fluorescence slope
OCCNc1ncnc2c1c(-c1ccccc1)c(-c1ccccc1)n2Cc1ccco1	-6.4e-05
COc1ccc(CCn2c(=N)c(C#N)cc3c(=O)n4ccccc4nc32)cc1	-1.4e-05
Cc1nc2ccccc2cc1O	-3.6e-05
COC(=O)CNC(=O)c1c(C)cc(=O)oc1C	-2.8e-05
Cc1c(NC(=O)c2ccc(=O)oc2)c(=O)n(-c2ccccc2)n1C	-7.6e-06
Cc1ccc(C(=O)/C=C/Nc2cccc(O)c2)cc1	-0.000129
CCn1nc(NC(=O)c2cccnc2)c2cc3ccccc3nc21	-3.9e-05
Cc1ccc(/C=N/n2nnnc2N)o1	-2.1e-05
Cc1ccc2[nH]c3c(N4CCOCC4)ncnc3c2c1	-2.2e-05
O=C(Nc1ccccn1)NC(C(F)(F)F)C(F)(F)F	-0.000163
CC(=O)c1c(OCC(=O)O)ccc2c(C)cc(=O)oc12	-6.6e-05
O=C(NC1CCS(=O)(=O)C1)c1c(NC(=O)C2COc3ccccc3O2)sc2c1CCCC2 (stereo not drawn)	-4.5e-05
Cc1cc(O)c(C(C)C)cc1N=C1CSC(=O)N1	-5.3e-05
O=C1C2ON(c3ccccc3)C(c3cccnc3)C2C(=O)N1c1ccccc1 (stereo not drawn)	-2.9e-05
COc1ccccc1N=Cc1nc(-c2ccccc2)oc1OC(C)=O	-5.8e-05
Fc1ccc(-c2cnc[nH]2)cc1	-9.6e-05
Nn1c(SCC(=O)Nc2ccc3c(c2)OCCO3)nnc1C(F)(F)F	-5.4e-05
CN(C)/C=C1\N=C(c2ccc(Cl)cc2Cl)OC1=O	-4e-05
CCOc1ccccc1N1CCN(c2nc3ccccc3nc2C(C#N)C(=O)OC)CC1 (stereo not drawn)	-7e-05

Biological target: Muscarinic acetylcholine receptor M4 (Homo sapiens) (UniProt P08173)
Sequence (P08173 whole entry, looked up): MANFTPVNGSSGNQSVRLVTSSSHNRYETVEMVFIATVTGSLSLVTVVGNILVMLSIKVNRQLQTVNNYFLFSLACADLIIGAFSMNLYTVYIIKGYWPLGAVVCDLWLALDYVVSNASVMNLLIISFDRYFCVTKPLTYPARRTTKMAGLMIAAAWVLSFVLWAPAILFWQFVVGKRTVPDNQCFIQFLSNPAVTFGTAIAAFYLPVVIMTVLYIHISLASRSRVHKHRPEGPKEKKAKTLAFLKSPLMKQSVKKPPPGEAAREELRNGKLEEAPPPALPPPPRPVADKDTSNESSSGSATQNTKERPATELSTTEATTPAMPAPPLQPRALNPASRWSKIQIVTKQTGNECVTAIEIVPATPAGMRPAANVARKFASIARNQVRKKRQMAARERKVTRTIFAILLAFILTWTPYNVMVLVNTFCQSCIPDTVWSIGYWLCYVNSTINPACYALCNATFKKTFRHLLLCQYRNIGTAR
Test: compounds altering M4/GIRK thallium flux, either direction, primary screen, M4 allosteric agonist project, cell-based, HEK293 M4/GIRK, BTC-AM (AID 625);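 also: thallium influx through GIRK channels coupled to M4 in HEK293 cells with BTC-AM dye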
Details: at 10 µM, actives lie on both sides
Summary of the method: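 assay system = HEK293 cells with M4 receptor and GIRK channels | medium = pH 7.3 thallium assay buffer | doses = 10 µM final, single point | timing = cells overnight at 37 °C, BTC-AM loading 1 h, reads 2 min total | signal = BTC-AM fluorescence, 1 Hz kinetic reads | read-out = post-addition slope, 15–24 s, of baseline-normalized fluorescence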

Compound	fluorescence slope
COC(=O)C(NC(C)=O)(Nc1ccccn1)C(F)(F)F (stereo not drawn)	0.00527
CCOC(=O)c1ccc2nc(NC(NC(C)=O)(C(=O)OC)C(F)(F)F)sc2c1 (stereo not drawn)	0.00434
Cc1nc2sc(C#N)c(N)c2c2c1CCCC2	0.00523
COCc1cc(=O)[nH]c(Nc2nc3ccccc3o2)n1	0.00519
Cc1c(O)c(CN2CCCCC2)cc2c3c(c(=O)oc12)CCC3	0.00439
O=C(C1CC1(c1ccccc1)c1ccccc1)N1CCOCC1 (stereo not drawn)	0.00482
Cn1c(=O)[nH]c(=O)c2c1nc(N(CCO)Cc1ccccc1)n2Cc1ccccc1Cl	0.00652
CC1(C)CNC(=O)c2sc(N3CCOCC3)nc2C1	0.00631
CCOC(=O)CNC(=O)Nc1ccccc1C(=O)OC	0.00626
CC(=O)C1=C(O)C(=O)N(c2ccc(C(=O)O)cc2)C1c1ccccc1 (stereo not drawn)	0.00575
Cn1c(=O)n(Cc2ccccc2)c(=O)c2c1nc(NCC1CCCO1)n2Cc1ccccc1 (stereo not drawn)	0.00514
c1ccc(CN2CCN(c3ncnc4c3[nH]c3ccccc34)CC2)cc1	0.00594
Cc1nnc2n(-c3ccccc3)c(=O)c3c4c(sc3n12)CCCC4	0.00446
COc1ccc2c(c1)n([O-])c1c([n+]2=O)CCC1	0.00434
Cc1cc2c(c(=O)o1)C(Cc1ccccc1)C(C#N)=C(N)O2 (stereo not drawn)	0.00523
c1ccc2c(c1)[nH]c1c(N3CCC4(CC3)OCCO4)ncnc12	0.00574
CCOC(=O)c1ccc(N=Cc2nc(-c3ccccc3)oc2OC(C)=O)cc1	0.00761
CCN1CCc2c(C#N)c(N3CCCCC3)nc(NCc3ccccc3)c2C1	0.00484
Cc1cc(C)n(C(=O)CNC(=O)C2COc3ccccc3O2)n1 (stereo not drawn)	0.00449
CCCCOc1ccccc1C(=O)NCCCC(=O)O	0.00573

Compound	fluorescence slope
OCCNc1ncnc2c1c(-c1ccccc1)c(-c1ccccc1)n2Cc1ccco1	0.0047
COc1ccc(CCn2c(=N)c(C#N)cc3c(=O)n4ccccc4nc32)cc1	0.00759
Cc1nc2ccccc2cc1O	0.00432
COC(=O)CNC(=O)c1c(C)cc(=O)oc1C	0.00527
Cc1c(NC(=O)c2ccc(=O)oc2)c(=O)n(-c2ccccc2)n1C	0.00562
Cc1ccc(C(=O)/C=C/Nc2cccc(O)c2)cc1	0.00389
CCn1nc(NC(=O)c2cccnc2)c2cc3ccccc3nc21	0.00509
Cc1ccc(/C=N/n2nnnc2N)o1	0.00641
Cc1ccc2[nH]c3c(N4CCOCC4)ncnc3c2c1	0.00605
O=C(Nc1ccccn1)NC(C(F)(F)F)C(F)(F)F	0.00603
CC(=O)c1c(OCC(=O)O)ccc2c(C)cc(=O)oc12	0.00563
O=C(NC1CCS(=O)(=O)C1)c1c(NC(=O)C2COc3ccccc3O2)sc2c1CCCC2 (stereo not drawn)	0.00528
Cc1cc(O)c(C(C)C)cc1N=C1CSC(=O)N1	0.00491
O=C1C2ON(c3ccccc3)C(c3cccnc3)C2C(=O)N1c1ccccc1 (stereo not drawn)	0.00593
COc1ccccc1N=Cc1nc(-c2ccccc2)oc1OC(C)=O	0.00675
Fc1ccc(-c2cnc[nH]2)cc1	0.00534
Nn1c(SCC(=O)Nc2ccc3c(c2)OCCO3)nnc1C(F)(F)F	0.00501
CN(C)/C=C1\N=C(c2ccc(Cl)cc2Cl)OC1=O	0.00537
CCOc1ccccc1N1CCN(c2nc3ccccc3nc2C(C#N)C(=O)OC)CC1 (stereo not drawn)	0.00534
